KCNK9 inh: KCNK9 potassium channel inhibitors, primary screen, HEK293 cells, thallium flux. FluxOR thallium flux fluorescence; stronger effect = lower value. AID 488922, 2010. 310,000 tested, 1.2% active. B-score at 10 µM;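 active = ratio B-score over 3 SD below the library mean, with starting fluorescence within 5 SD of its mean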;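 also: negative B-score means less thallium flux so channel inhibition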
Target sequence (Q9NPC2 whole entry, looked up): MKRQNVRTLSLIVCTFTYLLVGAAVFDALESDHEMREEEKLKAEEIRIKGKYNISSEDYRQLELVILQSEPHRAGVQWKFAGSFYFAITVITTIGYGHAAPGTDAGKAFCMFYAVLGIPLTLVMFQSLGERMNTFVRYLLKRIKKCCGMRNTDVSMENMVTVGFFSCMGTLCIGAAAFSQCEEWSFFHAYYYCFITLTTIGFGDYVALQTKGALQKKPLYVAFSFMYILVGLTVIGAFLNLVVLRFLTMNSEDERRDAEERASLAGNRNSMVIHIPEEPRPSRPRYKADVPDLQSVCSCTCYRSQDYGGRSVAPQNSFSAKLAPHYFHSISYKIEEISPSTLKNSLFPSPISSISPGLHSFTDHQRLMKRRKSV
hERG rescue: hERG rescue from dofetilide block, primary screen, cell-based, CHO-hERG, FluxOR thallium flux, dofetilide IC70. dofetilide IC70 present. activation (rescue from dofetilide block), less the hit threshold, % at 10 µM. 310,000 tested, 0.51% active. Voltage-gated inwardly rectifying potassium channel KCNH2 (Homo sapiens), Q12809. AID 1511, 2009;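 active = activation above the mean of controls blocked by dofetilide plus 5 SD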;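 also: thallium influx through hERG after potassium depolarization seen as dye fluorescence rise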
Kir21 block: inhibitors of mouse Kir2.1 inward-rectifier potassium channel; HEK293-Kir2.1, FluxOR thallium flux fluorescence; stronger effect = lower value; B-score at 10 µM; AID 1672, 2009; 310,000 tested, 0.85% active;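 active = fluorescence ratio B-score at or below minus 3 SD of library scores, with starting-brightness B-score within 2 SD, cut at about -4.2 in these data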;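 also: channel flux triggered by added potassium and thallium sulfate stimulus; B-score of peak minus minimum fluorescence over baseline after thallium stimulus; more negative B-score means stronger Kir2.1 block with less thallium influx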
KCNQ1 block: inhibitors of human KCNQ1 channel, primary screen, cell-based, thallium flux, high-throughput; Potassium voltage-gated channel subfamily KQT member 1 (Homo sapiens), P51787; CHO-K1 KCNQ1, FluxOR thallium flux fluorescence; stronger effect = higher value; B-score at 10 µM; 310,000 tested, 1.3% active;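 active = compounds whose thallium flux B-score, printed positive for inhibition, exceeds three library SD while starting fluorescence stays within three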;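 also: channel opened by potassium depolarization with thallium stimulus after 20 min compound exposure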
KCNQ1 act: potentiators or activators of KCNQ1 channel, primary screen, cell-based, thallium flux, high-throughput | Potassium voltage-gated channel subfamily KQT member 1 (Homo sapiens), P51787 | CHO-K1 KCNQ1, thallium flux FluxOR fluorescence; stronger effect = higher value | B-score at 10 µM | 310,000 tested, 0.35% active;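 active = fluorescence ratio B-score, a plate-corrected score, at least three library SD, with initial intensity B-score within 5 SD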
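System: CHO-K1 cells stably expressing KCNQ1 / Medium: assay buffer for compound exposure, DMSO matched across wells / Reagent: thallium- and potassium-containing depolarizing buffer / Compound: one concentration, matched DMSO / Incubation: 20 min compound pretreatment at room temperature / Measured by: kinetic FluxOR fluorescence, 10 s baseline plus 110 s post-stimulus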
KCNK3 block: human KCNK3 channel inhibitors, primary screen, CHO cells, FluxOR thallium flux, B-score; Potassium channel subfamily K member 3 (Homo sapiens), O14649; FluxOR fluorescence; stronger effect = lower value; B-score at 10 µM; 340,000 tested, 0.84% active; AID 602410, 2012;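 active = B-score under library mean minus 4 SD, starting fluorescence ratio at most library mean plus 5 SD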;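 also: more negative B-score means stronger inhibition of thallium flux through KCNK3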
Hits are given with their value. Shown are actives, neighbours in structure and some others; about 3.7% of the full set was active somewhere.

How did S=C(Nc1ccc(Br)cc1)N1CCn2cccc2C1c1cccnc1 (stereo unspecified) do in these assays?
KCNK9 inh: inactive; hERG rescue: inactive; Kir21 block: inactive; KCNQ1 block: inactive; KCNQ1 act: 22; KCNK3 block: inactive

What do the screens show for `CCCC1CC(C)(c2csc(Nc3ccc(OCC)cc3)n2)OC1=O` (stereo unspecified)?
KCNK9 inh: -7.7; hERG rescue: inactive; Kir21 block: inactive; KCNQ1 block: inactive; KCNQ1 act: inactive; KCNK3 block: inactive

How did CC(C)C(C)NC(=O)COc1ccc(OCc2ccccc2)cc1 (stereo unspecified) do in these assays?
KCNK9 inh: inactive; hERG rescue: inactive; Kir21 block: inactive; KCNQ1 block: inactive; KCNQ1 act: inactive; KCNK3 block: inactive

What do the screens show for `Cc1ccc(C)c(NC(=O)c2ccc3c(c2)N(Cc2ccc(F)cc2)C(=O)CS3=O)c1` (stereo unspecified)?
KCNK9 inh: inactive; hERG rescue: inactive; Kir21 block: inactive; KCNQ1 block: inactive; KCNQ1 act: inactive; KCNK3 block: inactive

Results for CCCc1nn(C)c(C(=O)Nc2ccc3ccccc3c2)c1Cl ?
KCNK9 inh: inactive; hERG rescue: inactive; Kir21 block: inactive; KCNQ1 block: inactive; KCNQ1 act: inactive; KCNK3 block: inactive

Results for O=C(NCc1ccccc1)c1onc(CSc2ccc(Cl)cc2)c1C(=O)NCc1ccccc1 ?
KCNK9 inh: inactive; hERG rescue: inactive; Kir21 block: inactive; KCNQ1 block: inactive; KCNQ1 act: inactive; KCNK3 block: inactive

What do the screens show for `OC(CNC1Cc2ccccc2C1)COc1ccc(Cl)cc1` (stereo unspecified)?
KCNK9 inh: inactive; hERG rescue: inactive; Kir21 block: -4.24; KCNQ1 block: inactive; KCNQ1 act: inactive; KCNK3 block: inactive

How did O=C(Nc1nc(-c2cccs2)cs1)c1cccc(S(=O)(=O)N2CCCCC2)c1 do in these assays?
KCNK9 inh: -6.6; hERG rescue: inactive; Kir21 block: inactive; KCNQ1 block: inactive; KCNQ1 act: inactive; KCNK3 block: inactive

How did COc1ccc(C(=O)Nc2ccc(S(=O)(=O)N3CCCC3)cc2)cc1[N+](=O)[O-] do in these assays?
KCNK9 inh: inactive; hERG rescue: inactive; Kir21 block: inactive; KCNQ1 block: inactive; KCNQ1 act: inactive; KCNK3 block: inactive

What do the screens show for `CCOC(=O)C1(CCc2ccccc2)CCN(Cc2ccc(O)cc2)CC1`?
KCNK9 inh: inactive; hERG rescue: inactive; Kir21 block: -4.5; KCNQ1 block: inactive; KCNQ1 act: inactive; KCNK3 block: inactive

Results for CCC(=O)OCCNc1cc(Sc2nc3ccccc3s2)c2nonc2c1[N+](=O)[O-] ?
KCNK9 inh: inactive; hERG rescue: inactive; Kir21 block: inactive; KCNQ1 block: 6; KCNQ1 act: inactive; KCNK3 block: inactive

Results for O=C(NCCc1ccccn1)c1nc(Cn2ccc([N+](=O)[O-])n2)no1 ?
KCNK9 inh: inactive; hERG rescue: inactive; Kir21 block: inactive; KCNQ1 block: inactive; KCNQ1 act: inactive; KCNK3 block: inactive

Results for Clc1cccc(CNCCNCc2cccc(Cl)c2)c1 ?
KCNK9 inh: inactive; hERG rescue: inactive; Kir21 block: -4.3; KCNQ1 block: inactive; KCNQ1 act: inactive; KCNK3 block: inactive

How did O=C(Nc1cccc(Cl)c1N1CCCC1)c1cccc(-c2cc3ccccc3oc2=O)c1 do in these assays?
KCNK9 inh: -7.1; hERG rescue: inactive; Kir21 block: inactive; KCNQ1 block: inactive; KCNQ1 act: inactive; KCNK3 block: inactive

How did CC1CN(S(=O)(=O)c2ccc(C(=O)N(C)C3CCCCC3)cc2)CC(C)O1 (stereo unspecified) do in these assays?
KCNK3 block: inactive

What do the screens show for `O=C(c1ccco1)N1CCN(c2nc(C3CC3)nc3c2nnn3Cc2ccccc2Cl)CC1`?
KCNK9 inh: inactive; hERG rescue: inactive; Kir21 block: inactive; KCNQ1 block: 6; KCNQ1 act: inactive; KCNK3 block: inactive

How did Nc1cc(C(=O)OCC(=O)N2CCC(Cc3ccccc3)CC2)ccc1Cl do in these assays?
KCNK3 block: inactive

What do the screens show for `Cc1cccc(NC(=O)c2ccc(C)c(S(=O)(=O)N3CCOCC3)c2)n1`?
KCNK3 block: inactive

How did CCCCCCSC1=C(C#N)C(c2ccccc2)CC(=O)N1 (stereo unspecified) do in these assays?
KCNK9 inh: -7.2; hERG rescue: inactive; Kir21 block: inactive; KCNQ1 block: inactive; KCNQ1 act: inactive; KCNK3 block: inactive

Results for O=C(c1sc2ccccc2c1Cl)N(Cc1ccccc1Cl)C1CCS(=O)(=O)C1 (stereo unspecified) ?
KCNK9 inh: -6.8; hERG rescue: inactive; Kir21 block: inactive; KCNQ1 block: inactive; KCNQ1 act: inactive; KCNK3 block: inactive

Results for O=C(COC(=O)c1ccccc1)c1ccc(Br)cc1 ?
KCNK9 inh: -6.8; hERG rescue: inactive; Kir21 block: inactive; KCNQ1 block: inactive; KCNQ1 act: inactive; KCNK3 block: inactive

Results for Cc1cc(O)c2c(c1)C(=O)c1cc(O)cc(O)c1C2=O ?
KCNK9 inh: inactive; hERG rescue: inactive; Kir21 block: inactive; KCNQ1 block: 6; KCNQ1 act: inactive; KCNK3 block: inactive

What do the screens show for `CC(=O)Nc1sc(N/N=C/c2ccc(C)cc2)nc1-c1ccc(C)cc1`?
KCNK9 inh: inactive; hERG rescue: inactive; Kir21 block: inactive; KCNQ1 block: inactive; KCNQ1 act: inactive; KCNK3 block: inactive

How did O=C(c1cccc(Cl)c1)C1CCCN(C(=O)c2ccc3c(c2)OCO3)C1 (stereo unspecified) do in these assays?
KCNK9 inh: inactive; hERG rescue: inactive; Kir21 block: -4.8; KCNQ1 block: inactive; KCNQ1 act: inactive; KCNK3 block: inactive

How did Cc1ccc(-c2csc3nc[nH]c(=S)c23)cc1 do in these assays?
KCNK9 inh: inactive; hERG rescue: 53; Kir21 block: inactive; KCNQ1 block: inactive; KCNQ1 act: 26; KCNK3 block: inactive

What do the screens show for `CN(CCCOc1ccccc1Br)Cc1ccccc1`?
KCNK9 inh: inactive; hERG rescue: inactive; Kir21 block: inactive; KCNQ1 block: inactive; KCNQ1 act: inactive; KCNK3 block: inactive

What do the screens show for `CCN(C[C@H]1N[C@@](C)(C(=O)OC)[C@H]2C(=O)N(C)C(=O)[C@@H]12)C(=O)Nc1ccc(OC)cc1`?
KCNK3 block: inactive

How did O=C(CSc1ccncc1)Nc1ccc2ccccc2c1 do in these assays?
KCNK9 inh: inactive; hERG rescue: inactive; Kir21 block: inactive; KCNQ1 block: inactive; KCNQ1 act: inactive; KCNK3 block: inactive

What do the screens show for `COc1ccccc1NNC(=O)c1cc(C(C)(C)C)nn1Cc1ccccc1`?
KCNK9 inh: inactive; hERG rescue: inactive; Kir21 block: inactive; KCNQ1 block: 6; KCNQ1 act: inactive; KCNK3 block: inactive
